Experiments:
[1] = folding enthalpy; higher = less favourable; fluorescence melt of hairpins on a sequencing array, two-state fit; settings: sodium 0.088 M
Method in brief: (§1)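 Folding enthalpy and melting temperature come from bootstrapped two-state fits to Cy3 fluorescence of library hairpins carrying annealed Cy3 and quencher oligos on a sequenced MiSeq flow cell. Imaging was done in 50 mM Na-HEPES pH 8.0, 25 mM NaCl, stepping by 2.5 °C up to 60 °C, and signals were normalised to pre-quench Cy3 and to control constructs. Results of four replicates were combined by inverse variance, and fitted temperatures were raised by 9.35 °C to match UV melts.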

[2] = melting temperature; fluorescence melt of hairpins on a sequencing array, two-state fit, raised by 9.35 °C to match UV melts; settings: sodium 0.088 M
Method in brief: as §1

Sequence | folding enthalpy [1] | Tm [2]
GTTCAACCGAAAGGTAAC (((..(((....)))))) | -11.7 kcal/mol | 26.7 °C
GGCGACGGAAACGTCACC ((.((((....)))).)) | -33.5 kcal/mol | 54.7 °C
GTAGGGGCGAAAGCCTAC (((..(((....)))))) | -10.8 kcal/mol | 37.9 °C
GGCACCGAAAGGTTAGCC ((((((....)))..))) | -28.9 kcal/mol | 50.8 °C
GCCGGTACGAAAGTAGGC (((..(((....)))))) | -24.7 kcal/mol | 48.7 °C
GACTTAGCGAAAGCTGTC (((..(((....)))))) | -14.6 kcal/mol | 43.8 °C
GAATACGAAAGTACTTC ((((((....))).))) | -17 kcal/mol | 30.2 °C
GAGAGTGGAAACACTCTC (((((((....))))))) | -41.2 kcal/mol | 61.5 °C
GGCAGTCCGAAAGGAGCC (((..(((....)))))) | -22.1 kcal/mol | 47.4 °C
TACATGAAAATGTA (((((....))))) | -12.7 kcal/mol | 32.1 °C
GCGACGCGAAAGCCACGC (((..((....))..))) | -17.7 kcal/mol | 48.7 °C
GATCACCCGTGTGATC ((((((....)))))) | -47.7 kcal/mol | 55.5 °C
GATCCTACGAAGGATC ((((((....)))))) | -35.9 kcal/mol | 50.3 °C
GCCTGCGAAAGCACCGGC ((((((....)))..))) | -18.5 kcal/mol | 46.6 °C
GCTCAGCGAAAGCGGCGC ((.(.((....)).).)) | -19.5 kcal/mol | 58.4 °C
GCTAAGGGAAACTTTGGC ((.((.(....).)).)) | -10.8 kcal/mol | 27.9 °C
GCGGACACCGC ((((...)))) | -26.3 kcal/mol | 56.2 °C
ATATGGAAACATAT (((((....))))) | -11.4 kcal/mol | 27.6 °C
GGGTTACGAAAGTACCC (((.(((....)))))) | -31.5 kcal/mol | 54.3 °C
GATCTGGTGTCAGATC ((((((....)))))) | -35.2 kcal/mol | 49.8 °C
GCGAAGCGAAAGCAACGC (((..((....))..))) | -11 kcal/mol | 48.4 °C
GGTTGGGGAAACCCGACC (((.(((....))).))) | -32.4 kcal/mol | 56.7 °C
GAAGCAGGAAACTACTTC ((((.((....)).)))) | -19 kcal/mol | 31.7 °C

Sequence | folding enthalpy [1] | Tm [2]
GATCTCGCTTGAGATC ((((((....)))))) | -36.8 kcal/mol | 54.4 °C
CGTTCGGAAACGACCACG ((((((....)))..))) | -8.89 kcal/mol | 27.3 °C
GAGTACCGAAAGGTGCTC (((.(((....))).))) | -36.6 kcal/mol | 60.6 °C
GCTTAGCGAAAGCATAGC (((..((....))..))) | -16.8 kcal/mol | 45.7 °C
GAACTAGGAAACTAGCTC ((.((((....)))).)) | -21.3 kcal/mol | 29 °C
GCGCCGCGAAAGCGATGC ((..(((....)))..)) | -19.4 kcal/mol | 60.8 °C
GTGCCGGGAAACTGGCAC (((((.(....).))))) | -37 kcal/mol | 66 °C
GGATGCGGAAACGCACCC ((.((((....)))).)) | -27.4 kcal/mol | 52.2 °C
GCGAGAATTCGC ((((....)))) | -21.8 kcal/mol | 55.3 °C
GAGGACGAAAGTCTCCTC ((((((....)))..))) | -14.9 kcal/mol | 36.3 °C
GCAGTTGGAAACAGCTGC ((((.((....)).)))) | -31.9 kcal/mol | 54.5 °C
GAGCCCGAAAGGGAGCTC ((((((....)))..))) | -20 kcal/mol | 55.6 °C
GACCCACGAAAGTGTGTC (((.(((....))).))) | -27.4 kcal/mol | 48.9 °C
GCGCTCGAAAGAGCTCGC ((((((....)))..))) | -14.4 kcal/mol | 47.8 °C
GGGCGGCGAAAGCCCCCC (((.(((....))).))) | -16.6 kcal/mol | 63.9 °C
GCGACCGGAAACGGTTGC ((.((((....)))).)) | -41.1 kcal/mol | 64.6 °C
GCAATGCGAAAGCTGTGC (((..((....))..))) | -20.6 kcal/mol | 48.4 °C
GCGGGCGGAAACACCCGC (((((.(....).))))) | -44.2 kcal/mol | 60.5 °C
GCAAGAGGAAACTTTTGC ((((.((....)).)))) | -26 kcal/mol | 39 °C
GATCGGCTACCCGATC ((((((....)))))) | -41 kcal/mol | 54.9 °C
GCTACCGAAAGGTCTAGC ((((((....)))..))) | -14.9 kcal/mol | 36.6 °C
GACAGACGAAAGTCCGTC (((.(((....))).))) | -26 kcal/mol | 47.5 °C
GATCTCAAGTGAGATC ((((((....)))))) | -34.5 kcal/mol | 51.5 °C
